Measurements: ChEMBL document CHEMBL1142893, “Synthesis and biological evaluation of novel 5(H)-phenanthridin-6-ones, 5(H)-phenanthridin-6-one diketo acid, and polycyclic aromatic diketo acid analogs as new HIV-1 integrase inhibitors” (Bioorg Med Chem, 2007)
Calls of active or inactive are those of the source. No cut-off for these calls is given here.

Experiments:
[1] = molecular target: T1, Human immunodeficiency virus type 1 integrase (Human immunodeficiency virus 1, UniProt Q7ZJM1); test: Inhibition of HIV1 integrase strand transfer activity
Summary of the method: (§1)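 Wild-type integrase at 200 nM final was preincubated with inhibitor for 30 min at 30 °C. Reaction buffer: 50 mM NaCl, 1 mM HEPES pH 7.5, EDTA, dithiothreitol, 10% glycerol, 7.5 mM MnCl₂, 0.1 mg/mL BSA, 10 mM 2-mercaptoethanol, 10% DMSO, 25 mM MOPS pH 7.2.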

[2] = molecular target: T1, Human immunodeficiency virus type 1 integrase; test: Inhibition of HIV1 integrase 3'-end processing activity; summary of the method: as §1
Vero = test: Cytotoxicity against Vero cells after 3 days; type: cell-based; conditions: Chlorocebus sabaeus, 72 h
CCRF-CEM = test: Cytotoxicity against human CEM cells after 6 days; type: cell-based; conditions: 144 h; for IC50: Homo sapiens, CCRF-CEM
Summary of the method: (§2)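 Uninfected cells (CEM leukemia cells; PBMC from whole blood of healthy donors) cultured with or without compound for 6 days. Afterwards cells were stained with Trypan blue and counted for proliferation and viability. Values reflect effects on cell growth.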

[3] = test system: Human immunodeficiency virus 1; test: Antiviral activity against HIV1 LAI replication in human PBMC after 5 days; type: functional, organism-based; conditions: for EC50 / EC90: Human immunodeficiency virus 1, LAI, 120 h
Summary of the method: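 PBMC (10⁷ cells/flask) stimulated 3 days with phytohemagglutinin, then infected with HIV-1 LAI at 100 50% tissue culture infective doses. Cultures were kept 5 days with compound at serial 1-log dilutions. Cells were removed by centrifugation (400g, 10 min, 4 °C), and the clarified supernatant was assayed for reverse transcriptase activity.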

PBMC = test: Cytotoxicity against human PBMC after 6 days; type: cell-based; conditions: 144 h; for IC50: Homo sapiens, PBMC; summary of the method: as §2
[4] = Selectivity index, ratio of EC50 for HIV1 LAI to IC50 for human PBMC; type: functional
[5] = test system: Human immunodeficiency virus 1; test: Antiviral activity against HIV1 LAI replication in MOLT4 cells; type: functional, organism-based; conditions: Human immunodeficiency virus 1, LAI, MOLT-4

T1 sequence (Q7ZJM1 whole entry): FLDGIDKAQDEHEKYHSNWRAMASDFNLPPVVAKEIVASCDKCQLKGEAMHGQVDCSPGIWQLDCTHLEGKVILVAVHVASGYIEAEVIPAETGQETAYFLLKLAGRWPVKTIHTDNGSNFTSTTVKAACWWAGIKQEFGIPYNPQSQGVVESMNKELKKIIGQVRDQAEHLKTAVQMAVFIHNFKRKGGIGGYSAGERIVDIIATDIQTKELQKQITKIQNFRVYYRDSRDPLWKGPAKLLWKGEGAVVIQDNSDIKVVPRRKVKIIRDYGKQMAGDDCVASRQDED

SMILES	IC50 [1] [µM]	IC50 [2] [µM]	other results
Cc1cccc2c1[nH]c(=O)c1ccccc12	> 1000	> 1000	–
Cc1cccc2c1[nH]c(=O)c1cc(C#N)ccc12	> 500	> 500	–
O=c1[nH]c2ccc(C(F)(F)F)cc2c2ccccc12	900	> 1000	–
N#Cc1cccc(CNc2ccc3[nH]c(=O)c4ccccc4c3c2)c1	> 500	> 500	–
Cc1cc(C)c2[nH]c(=O)c3ccc(C(F)(F)F)cc3c2c1	> 500	> 500	–
O=C(Nc1ccc2[nH]c(=O)c3ccccc3c2c1)c1ccccc1	> 500	> 500	–
Cc1cn([C@H]2C[C@H](N=[N+]=[N-])[C@@H](CO)O2)c(=O)[nH]c1=O [ZIDOVUDINE]	–	–	IC50 (Vero): 50 µM; EC50 [3]: 0.00073 µM; EC90 [3]: 0.019 µM; IC50 (PBMC): > 100 µM
COC(=O)C(=O)CC(=O)c1ccc(Br)c(CC(=O)c2ccccc2)c1	> 500	> 500	–
N#Cc1ccc(CNc2ccc3[nH]c(=O)c4ccccc4c3c2)cc1	> 500	> 500	–
CC(=O)Nc1ccc2[nH]c(=O)c3ccccc3c2c1	500	> 500	–
CCNc1ccc2[nH]c(=O)c3ccccc3c2c1	> 500	> 500	–
O=C(O)C(=O)CC(=O)c1cc(OCc2ccccc2)cc(OCc2ccccc2)c1	–	–	Activity (Vero): Not Active; Activity (CCRF-CEM; human, ccrf-cem): Not Active; Activity [3]: inactive; Activity (PBMC; human, pbmc): Not Active; EC50 [5]: 5.7 µM
COc1ccc2[nH]c(=O)c3ccccc3c2c1	500	> 500	–
N#Cc1cccc(CN(Cc2cccc(C#N)c2)c2ccc3[nH]c(=O)c4ccccc4c3c2)c1	> 500	> 500	–
Cc1cc(C)c2[nH]c(=O)c3ccccc3c2c1	> 1000	1000	–
O=C(O)C(=O)CC(=O)c1ccc(Br)c(CC(=O)c2ccccc2)c1	> 500	> 500	–
Cc1cccc2c1[nH]c(=O)c1ccc(C#N)cc12	500	> 500	–
Cc1cc(C)c2[nH]c(=O)c3ccc(C#N)cc3c2c1	> 500	> 500	–

More lines, main results first:

IC50 [1] [µM]	IC50 [2] [µM]	SMILES	other results
0.53	7	O=C(O)C(=O)CC(=O)c1ccc2ccc3cccc4ccc1c2c34	–
333	300	Cc1cc(C)c2[nH]c(=O)c3cc(C#N)ccc3c2c1	–
2.7	25	O=C(O)C(=O)CC(=O)c1ccc2ccc3ccccc3c2c1	IC50 (Vero): > 100 µM; IC50 (CCRF-CEM): 56.4 µM; EC50 [3]: 8 µM; EC90 [3]: 72.8 µM; IC50 (PBMC): 81 µM; Selectivity index [4]: 10
203	> 500	O=C(O)c1ccc2[nH]c(=O)c3ccccc3c2c1	–
27	102	COC(=O)C(=O)CC(=O)c1ccc(-c2ccccc2C(=O)OC)c([N+](=O)[O-])c1	–
7	26	COC(=O)c1ccccc1-c1ccc(C(=O)CC(=O)C(=O)O)cc1[N+](=O)[O-]	–
267	206	Nc1ccc2[nH]c(=O)c3ccccc3c2c1	–
109	449	Cc1cccc2c1[nH]c(=O)c1ccc(C(F)(F)F)cc12	–
78	225	O=c1[nH]c2ccc(Br)cc2c2ccccc12	–
13	32	O=C(O)C(=O)CC(=O)c1ccc2cc3ccccc3cc2c1	–
7	54	O=C(O)C(=O)CC(=O)c1ccc2ccccc2c1	–
62	500	N#Cc1ccc(CN(Cc2ccc(C#N)cc2)c2ccc3[nH]c(=O)c4ccccc4c3c2)cc1	–
415	> 500	O=c1[nH]c2ccc(S(=O)(=O)c3ccccc3)cc2c2ccccc12	–
65	400	O=C(O)C(=O)CC(=O)c1ccc2c(c1)[nH]c(=O)c1ccccc12	–
400	> 500	N#Cc1ccc2[nH]c(=O)c3ccccc3c2c1	–
35	> 100	Cc1nc2oc3ccccc3c(=O)c2cc1C(=O)CC(=O)C(=O)O	–
23	> 100	O=C(O)C(=O)CC(=O)c1ccc(N2CCOCC2)cc1	–
100	500	O=c1[nH]c2ccc(Cl)cc2c2ccccc12	–
1.7	54	O=C(O)C(=O)CC(=O)c1c2ccccc2cc2ccccc12	IC50 (Vero): > 100 µM; IC50 (CCRF-CEM): > 100 µM; EC50 [3]: > 100 µM; EC90 [3]: > 100 µM; IC50 (PBMC): > 100 µM
16	92	Cc1ccc2oc3nc(C)c(C(=O)CC(=O)C(=O)O)cc3c(=O)c2c1	–
4.8	23	O=C(O)C(=O)CC(=O)c1ccc2c(ccc3ccccc32)c1	IC50 (Vero): 10.8 µM; IC50 (CCRF-CEM): 16.2 µM; EC50 [3]: 26.6 µM; EC90 [3]: > 100 µM; IC50 (PBMC): > 100 µM
0.38	9	O=C(O)C(=O)CC(=O)c1cc2ccccc2c2ccccc12	IC50 (Vero): > 100 µM; IC50 (CCRF-CEM): 73.1 µM; EC50 [3]: 83.7 µM; EC90 [3]: > 100 µM; IC50 (PBMC): 83.5 µM
3	11	Cc1ccc2cc(C(=O)CC(=O)C(=O)O)ccc2c1	–
